From the array DNA melting data of Ke et al. (doi:10.1101/2024.01.08.574731) come the findings set out here.

Data set [1] in a line: melting temperature; fluorescence melt of hairpins on a sequencing array, two-state fit, raised by 9.35 °C to match UV melts. The following applies: sodium 0.088 M. Summed up:
(§1)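 In 50 mM Na-HEPES pH 8.0 containing 25 mM NaCl, hairpins from the library on a sequenced MiSeq flow cell were imaged for Cy3 fluorescence at 2.5 °C steps up to 60 °C, with Cy3 and quencher oligos annealed. After normalisation to pre-quench Cy3 and to control constructs, two-state fits with bootstrapping gave melting temperature and folding enthalpy. Four replicates were combined by inverse-variance weighting, and fitted temperatures were shifted up by 9.35 °C to match UV melts.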

Data set [2] can be described thus: folding enthalpy; higher = less favourable; fluorescence melt of hairpins on a sequencing array, two-state fit. As to conditions: sodium 0.088 M. The method in brief: as §1

As to GATCCCTTCTGGGATC ((((((....)))))), the Tm in data set [1] turned out to be 62.5 °C. For the same sequence, the folding enthalpy in data set [2] was -39.1 kcal/mol.
The like results for GATCCCTTGGGGATC ((((((...)))))) were, in that order, 60.1 °C and -33 kcal/mol.
Taken in the same sequence, the figures for GATCCGAACACGGATC ((((((....)))))) were 57.2 °C and -36.6 kcal/mol.
The like results for GATCCGAACGCGGATC ((((((....)))))) were, in that order, 55.1 °C and -39.6 kcal/mol.
As to GATCCGAATGCGGATC ((((((....)))))), the Tm in data set [1] is 54.1 °C. Also, the folding enthalpy in data set [2] is -37.8 kcal/mol.
Taken in the same sequence, the figures for GATCCGACCGCGGATC ((((((....)))))) were 56.8 °C and -34.6 kcal/mol.
Taken in the same sequence, the figures for GATCCGACGACGGATC ((((((....)))))) were 56.7 °C and -36.6 kcal/mol.
Taken in the same sequence, the figures for GATCCGAGCACGGATC ((((((....)))))) were 58.5 °C and -38.2 kcal/mol.
On to GATCCGAGCGCGGATC ((((((....)))))), for which, in data set [1], the Tm was found to be 58.8 °C. For the same sequence, in data set [2], the folding enthalpy was -42.4 kcal/mol.
Taken in the same sequence, the figures for GATCCGAGTACGGATC ((((((....)))))) were 58.6 °C and -40.8 kcal/mol.
The like results for GATCCGATATCGGATC ((((((....)))))) were, in that order, 59.2 °C and -39.9 kcal/mol.
The like results for GATCCGATCACGGATC ((((((....)))))) were, in that order, 59.5 °C and -40.6 kcal/mol.
As for GATCCGCACCCGGATC ((((((....)))))), the Tm in data set [1] is 55.4 °C. Besides, the folding enthalpy in data set [2] was -38.6 kcal/mol.
Regarding GATCCGCCAGCGGATC ((((((....)))))), the Tm in data set [1] is 65.2 °C. Besides, in data set [2], the folding enthalpy was -44.9 kcal/mol.
As to GATCCGCCCCCGGATC ((((((....)))))), the Tm in data set [1] was found to be 56.5 °C. Moreover, the folding enthalpy in data set [2] is -40.6 kcal/mol.
Taken in the same sequence, the figures for GATCCGCCCTCGGATC ((((((....)))))) were 57.1 °C and -40.6 kcal/mol.
Taken in the same sequence, the figures for GATCCGCGAAAGCGTATC (((.(((....))).))) were 43.4 °C and -18.4 kcal/mol.
With GATCCGCGACGGATC ((((((...)))))), the Tm in data set [1] is 57.9 °C. Further, the folding enthalpy in data set [2] was -39 kcal/mol.
Taken in the same sequence, the figures for GATCCGGAAGCGGATC ((((((....)))))) were 59.8 °C and -33.2 kcal/mol.
The like results for GATCCGGACCCGGATC ((((((....)))))) were, in that order, 61.1 °C and -36.9 kcal/mol.
Taken in the same sequence, the figures for GATCCGGAGACGGATC ((((((....)))))) were 63.6 °C and -32.9 kcal/mol.
For GATCCGGAGGCGGATC ((((((....)))))), the Tm in data set [1] amounted to 57.8 °C. The folding enthalpy in data set [2] was -33.4 kcal/mol.
The like results for GATCCGGATGCGGATC ((((((....)))))) were, in that order, 58.5 °C and -35.4 kcal/mol.
Taken in the same sequence, the figures for GATCCGGATTCGGATC ((((((....)))))) were 59.1 °C and -35.7 kcal/mol.
The like results for GATCCGGCAACGGATC ((((((....)))))) were, in that order, 67.8 °C and -35 kcal/mol.
With GATCCGGCACCGGATC ((((((....)))))), in data set [1], the Tm amounted to 63.8 °C. Besides, the folding enthalpy in data set [2] was -44 kcal/mol.
Taken in the same sequence, the figures for GATCCGGCCTCGGATC ((((((....)))))) were 58.7 °C and -42.1 kcal/mol.
In the case of GATCCGGGAAACCGGACC (.(((((....))))).), the Tm in data set [1] amounted to 44.1 °C. In data set [2], the folding enthalpy was -13.2 kcal/mol.
As for GATCCGGGAAACTGGGTC ((.((.(....).)).)), in data set [1], the Tm came out at 40 °C. The folding enthalpy in data set [2] was -30.1 kcal/mol.
The like results for GATCCGGGAACGGATC ((((((....)))))) were, in that order, 66.1 °C and -33.4 kcal/mol.
Taken in the same sequence, the figures for GATCCGGGAGCGGATC ((((((....)))))) were 61.1 °C and -37.4 kcal/mol.
Regarding GATCCGGGCACGGATC ((((((....)))))), the Tm in data set [1] is 67.8 °C. In data set [2], the folding enthalpy was -31.1 kcal/mol.
The like results for GATCCGGGCCGGATC ((((((...)))))) were, in that order, 60.3 °C and -46.2 kcal/mol.
Taken in the same sequence, the figures for GATCCGGGGCGGATC ((((((...)))))) were 56 °C and -37.2 kcal/mol.
The like results for GATCCGGTACCGGATC ((((((....)))))) were, in that order, 64.5 °C and -43.4 kcal/mol.
For GATCCGGTCCGGATC ((((((...)))))), the Tm in data set [1] worked out at 59.8 °C. In data set [2], the folding enthalpy was -40.6 kcal/mol.
Taken in the same sequence, the figures for GATCCGGTCGCGGATC ((((((....)))))) were 60.2 °C and -36.7 kcal/mol.
Taken in the same sequence, the figures for GATCCGGTTACGGATC ((((((....)))))) were 68.5 °C and -36.9 kcal/mol.
